Source: PubChem (several laboratories)
Shown are actives, neighbours in structure and some others; about 12% of the full set was active somewhere.
WT yeast gro inh: growth inhibition of WT yeast, mitochondrial fusion screen; mitochondrial fusion phenotypic screen, WT strain; inhibition, % at 10 µM; 2.1% of 190,000 active; AID 1362; in the data active = inhibition above about 58%; tested in S. cerevisiae
ABCG2 block: inhibitors of human ABCG2 transporter, ABCB1 counter-screen | Q9UNQ0 | IgMXP3 cells, JC-1 efflux, flow cytometry | inhibition, % at 6.6 µM | 0.1% of 190,000 active | AID 1325;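 active = inhibition above 80%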;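 note: 0% = DMSO and 100% = nicardipine control wells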
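Times: 10 min at 25 °C | Test system: Two drug-resistant human cell lines, ABCG2 and ABCB1 | Quantity: 3 million cells/mL final, two lines in 1:1 ratio | Signal: Flow cytometry, 530 nm JC-1 signal | Dosing: Compound at 6.6 µM | Controls: Nicardipine and DMSO wells | Reagent: JC-1 as fluorescent efflux pump substrate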
RAM inhibit: yeast RAM network inhibition. inhibition, % at 50 µM. 1.8% of 190,000 active. AID 868. S. cerevisiae dse1pr::URA3 reporter, 5-FOA growth OD615, 2 d; analog-sensitive cbk1-as2 kinase mutant strain;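 active = inhibition above a set limit, 3 SD over mean compound inhibition, cut at about 8.4% in these data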;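 note: 0% = DMSO-only wells with no growth and 100% = 10 µM 1-NA-PP1 full growth; inhibition rescues growth on 5-FOA so higher OD means more RAM inhibition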
ABCB1 block: human ABCB1 inhibition, ABCG2 as counter-screen; CCRF-Adr cells, JC-1 efflux, flow cytometry; inhibition, % at 6.6 µM; 0.067% of 190,000 active; AID 1326; in the data active = inhibition above about 40%;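 note: 0% = vehicle and 100% = reference inhibitor; higher value means more JC-1 retained so stronger ABCB1 efflux block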
L major viab: inhibitors of Leishmania major promastigote growth; Leishmania major promastigotes, resazurin fluorescence viability; AID 1063; inhibition, % at 10 µM; 9% of 200,000 active; in the data active = inhibition above about 50%;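 note: promastigotes grown with compound for 44 hours at 28 °C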
* = called active by the depositor.

SMILES | WT yeast gro inh | ABCG2 block | RAM inhibit | ABCB1 block | L major viab
CCCS(=O)(=O)N1CCN(CC2CC=CCC2)CC1 (stereo not drawn) | 30.8 | 1.1 | -0.4 | 0.5 | 76.2*
C=C(C)COc1ccc2c(C)c(CC(=O)OC)c(=O)oc2c1C | 4.9 | 6.2 | 2.9 | 1.0 | 58.2*
COc1ccc(S(=O)(=O)N/N=C(/C)c2cccc(NC(=O)c3ccccc3Cl)c2)cc1 | 0.7 | 1.1 | 0.1 | -0.7 | 96.7*
COc1nc(-c2ccccc2)ncc1S(=O)(=O)c1ccccc1 | 3.0 | 3.6 | 4.0 | 1.6 | 3.0
CCN1CCN(S(=O)(=O)c2cccc3nsnc23)CC1 | -9.5 | -0.4 | 0.1 | -0.2 | -3.5
Cc1ccc(Nc2nc(CSc3nnc(-c4ccccc4C)n3C)cs2)cc1 | 28.4 | 13.0 | 1.4 | 2.6 | 17.0
CN1C(=C2C(=O)OC(C)(C)OC2=O)Sc2ccccc21 | 0.3 | 0.0 | 0.8 | 0.0 | 99.5*
COc1ccc(NC(=S)N(CCc2c(C)[nH]c3ccccc23)Cc2cccnc2)cc1 | -10.7 | 7.5 | 0.3 | 2.2 | 100.2*
COc1ccc(-c2cc(C(=O)N3CCOCC3)c3cc(C)ccc3n2)cc1 | 3.4 | 0.9 | 2.6 | 0.4 | 64.7*
Cc1cccc(Nc2nnc(SCC(=O)Nc3ccccc3[N+](=O)[O-])s2)c1 | 19.0 | 40.7 | 5.0 | 6.1 | -0.9
CCc1ccccc1NC(=O)c1cc(=O)c2ccccc2o1 | 1.3 | 1.3 | 0.4 | 0.0 | 7.7
COc1ccc(S(=O)(=O)N2CCC(N3CCN(c4ccccc4)CC3)CC2)cc1 | -13.8 | 0.9 | -0.1 | 0.3 | -2.3
COCCn1c(N)c(Sc2ccc([N+](=O)[O-])cc2)c(=O)[nH]c1=O | 3.2 | -1.2 | 0.0 | 0.9 | 0.7
Oc1c(N=NC(=S)Nc2ccccc2F)c2ccccc2n1Cc1ccc(Cl)cc1 | -17.1 | 1.3 | 4.1 | -0.3 | 95.7*
NC(=O)CSc1nc2sc3c(c2c2ncnn12)CCCC3 | 0.8 | 0.6 | 2.7 | 0.5 | 6.3
CCOc1ccc(-n2c(C)cc(C(=O)NS(=O)(=O)c3ccc(C)cc3)c2C)cc1 | -16.4 | 4.5 | 3.5 | 1.4 | -4.6
Nc1nccc(-c2ccc(-n3cnc4ccccc43)cc2)n1 | -4.1 | 8.1 | -0.1 | 1.1 | 6.5
CN1CCN(CC(=O)n2c3c(c4ccccc42)CCCC3)CC1 | 0.1 | 0.7 | 0.1 | 1.1 | 75.3*
Cc1ccc(C(=O)N/C(=C/c2ccc(-c3cccc([N+](=O)[O-])c3)o2)C(=O)NC(C)C)cc1 | -4.8 | 44.6 | 2.7 | 0.7 | 2.2
CCc1cc2c(=O)[nH]c(-c3ccccn3)nc2s1 | 47.0 | 17.6 | -1.4 | 0.6 | 98.6*
O=C(CCSCc1ccccc1F)NCCc1ccccc1 | 15.5 | 0.0 | 2.9 | -0.1 | -4.4
O=C(CSc1ncnc2scc(-c3ccccc3)c12)N1CCN(c2ccccc2F)CC1 | 11.3 | 3.2 | 3.2 | 0.8 | 55.4*
O=C(Nc1nc(-c2ccncc2)cs1)C1c2ccccc2Oc2ccccc21 | 39.1 | 2.0 | 1.2 | 0.1 | 89.6*
O=C(NC1CCCCCC1)C1Cc2ccccc2CN1C(=O)c1ccco1 (stereo not drawn) | 3.1 | -0.7 | 2.1 | 0.6 | 5.2
Cc1ccc(N(NC(=O)C(O)(c2ccccc2)c2ccccc2)C(=O)CCl)cc1 | -19.1 | 0.2 | 4.2 | -0.1 | 88.1*
SMILES | WT yeast gro inh | ABCG2 block | RAM inhibit | ABCB1 block | L major viab
CCCCOC(=O)C1=C(C)Nc2ncnn2C1c1cccc(OC)c1 (stereo not drawn) | -15.1 | 2.3 | 0.0 | 0.9 | 61.4*
O=C(c1ccc(=O)oc1)N1CCCc2ccccc21 | 2.8 | -1.4 | 2.6 | -0.5 | -3.7
O=[N+]([O-])c1cc(C(F)(F)F)ccc1NCCCN1CCOCC1 | -4.2 | 0.6 | -0.1 | 0.2 | 87.7*
Cc1ccc(/C=C(\C#N)C(=O)Nc2ccccn2)o1 | 13.5 | 1.0 | -1.7 | -0.3 | 3.5
CSCCC(NC(=O)c1ccc([N+](=O)[O-])cc1Cl)C(=O)OCC(=O)NC1CCCC(C)C1C (stereo not drawn) | 7.9 | 1.8 | 3.4 | 1.0 | 59.7*
O=C(COC(=O)c1ccc(CNS(=O)(=O)c2ccc(F)c(Cl)c2)cc1)NCC1CCCCC1 | 0.2 | 4.4 | 9.0* | 0.2 | -7.0
CC(=O)c1ccc(N2CCN(C(=O)c3ccco3)CC2)c(F)c1 | -14.4 | 56.8 | 2.4 | 1.3 | -5.0
COc1ccccc1NS(=O)(=O)c1cc(NC(=O)c2cc[n+]([O-])cc2)ccc1N1CCCC1 | 14.9 | 1.3 | 3.9 | 0.1 | -2.2
O=[N+]([O-])c1cc(C(F)(F)F)cc([N+](=O)[O-])c1NCCCN1CCOCC1 | 1.9 | -0.1 | 1.1 | 0.3 | 27.6
Cc1c(C#N)c(NC(=O)CCl)n(Cc2cccs2)c1C | -20.4 | 1.4 | 3.2 | 0.2 | 79.6*
Cc1cc(N2C3CCC2CC(O)(c2ccc(F)cc2)C3)nc(-c2ccccc2)n1 (stereo not drawn) | 27.9 | 1.2 | 1.5 | 0.3 | 58.1*
Cc1ccc(C2=NN3C(C2)c2ccccc2OC32C(=O)Nc3ccccc32)cc1 (stereo not drawn) | -4.3 | -0.3 | 2.1 | -0.1 | 99.8*
COc1ccc(Oc2nc(SC)nc3ccccc23)cc1 | 0.0 | 14.7 | 11.3* | 1.6 | -3.5
CCc1ccc(/C=C2\SC(=S)N(CCC(=O)NC3=NCCS3)C2=O)cc1 | 0.5 | -1.8 | 9.3* | -0.4 | 0.2
Cc1cc(C)nc(SCC(=O)Nc2nc(-c3ccccc3)c(-c3ccccc3)o2)n1 | 54.0 | 7.0 | 5.0 | -0.1 | -6.7
O=C(Cn1nc2ccccc2n1)N/N=C/c1cc([N+](=O)[O-])ccc1O | 19.7 | 1.4 | 3.4 | -0.2 | -4.5
CCOc1ccc(CCNC(=O)Cn2ccc3ccccc3c2=O)cc1OCC | 6.3 | 4.0 | 4.2 | 1.3 | -3.8
CN(C)CCCN(C(=O)/C=C/c1cccs1)c1nc2c(F)cccc2s1 | 47.3 | 11.4 | 2.7 | 1.6 | 97.4*
COc1ccc(/C=C(\C#N)c2n[nH]c(Cn3cncn3)n2)cc1 | 3.6 | 24.1 | 1.2 | 1.9 | 3.9
CC1CCCCN1C(=O)Cn1cc(/C=C2/C(=O)Nc3ccccc32)c2ccccc21 (stereo not drawn) | 95.6* | 1.3 | 9.4* | 0.8 | 19.0
CCOc1ccc(CNC2CCCc3ccccc32)cc1 (stereo not drawn) | -3.8 | -0.8 | 3.1 | 0.5 | 69.7*
COc1ccc(-c2cc(N)n(S(=O)(=O)c3ccc(F)cc3)n2)cc1OC | 0.5 | 0.6 | 6.0 | 0.6 | 51.1*
CCc1ccc(NC(=S)NC2CC3CCCC(C2)N3Cc2cccs2)cc1 (stereo not drawn) | -1.1 | 1.0 | 0.9 | 0.5 | 90.7*
